The values that follow come from article PMC9364358 (RSC Advances, 2022).

For assay [1], the system named is MOPC-315 cell line. As to the kind of experiment: Cytotoxicity. Type of assay: cell-based.
Assay [2] has as its target T1, HDAC6 (Homo sapiens, UniProt Q9UBN7).
T1 sequence (Q9UBN7 1-1215): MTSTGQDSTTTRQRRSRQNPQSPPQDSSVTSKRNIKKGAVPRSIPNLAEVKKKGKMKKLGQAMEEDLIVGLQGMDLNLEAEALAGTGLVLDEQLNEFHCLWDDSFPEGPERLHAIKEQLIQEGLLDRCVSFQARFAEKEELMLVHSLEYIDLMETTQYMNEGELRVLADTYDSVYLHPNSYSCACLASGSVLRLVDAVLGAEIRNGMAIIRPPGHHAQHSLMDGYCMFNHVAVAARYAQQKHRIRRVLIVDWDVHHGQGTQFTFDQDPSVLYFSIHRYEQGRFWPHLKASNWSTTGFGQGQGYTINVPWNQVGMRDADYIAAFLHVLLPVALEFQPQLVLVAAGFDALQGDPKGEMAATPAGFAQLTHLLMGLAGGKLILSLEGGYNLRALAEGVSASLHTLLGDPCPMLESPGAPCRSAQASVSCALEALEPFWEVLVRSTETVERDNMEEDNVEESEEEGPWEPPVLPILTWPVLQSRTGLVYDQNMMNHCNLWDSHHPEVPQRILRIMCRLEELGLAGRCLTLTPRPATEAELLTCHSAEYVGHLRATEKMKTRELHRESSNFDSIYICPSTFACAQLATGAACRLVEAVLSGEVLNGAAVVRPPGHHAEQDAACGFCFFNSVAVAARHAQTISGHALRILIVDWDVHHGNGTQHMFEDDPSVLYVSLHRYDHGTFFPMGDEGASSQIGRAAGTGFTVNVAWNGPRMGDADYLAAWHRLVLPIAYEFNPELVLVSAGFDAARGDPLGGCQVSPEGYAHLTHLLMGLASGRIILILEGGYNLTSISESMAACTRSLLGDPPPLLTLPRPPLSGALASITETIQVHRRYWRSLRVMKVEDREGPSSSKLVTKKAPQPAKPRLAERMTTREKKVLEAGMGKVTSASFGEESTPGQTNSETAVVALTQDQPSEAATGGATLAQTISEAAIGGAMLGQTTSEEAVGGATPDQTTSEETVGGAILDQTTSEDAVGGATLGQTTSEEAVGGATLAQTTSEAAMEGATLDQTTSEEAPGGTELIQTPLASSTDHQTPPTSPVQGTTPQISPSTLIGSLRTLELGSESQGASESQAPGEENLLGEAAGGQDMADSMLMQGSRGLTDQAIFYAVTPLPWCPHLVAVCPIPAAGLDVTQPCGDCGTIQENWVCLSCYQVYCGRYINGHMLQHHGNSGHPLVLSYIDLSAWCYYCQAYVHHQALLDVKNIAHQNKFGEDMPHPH
Type of assay: biochemical. The gist of the method:
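HDAC6 enzyme was incubated 30 min with test compound at graded concentrations (DMSO) and HDAC substrate 2 (200 μM stock) in HDAC assay buffer with BSA (1 mg mL−1 stock). The reaction was stopped with HDAC assay developer for 15 min at room temperature, and fluorescence was read at 485/528 nm. A reference HDAC inhibitor served as positive control.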

Assay [3] has as its system HDACs. As to the kind of experiment: Fluorometric HDAC activity assay. Particulars: MCF-7 cells, 30 μM, 2 h. Type of assay: cell-based. The gist of the method:
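MCF-7 cells grown in RPMI-1640 with 10% FBS and 1% penicillin at 37 °C, 5% CO2, then seeded at 5 × 10^3 cells/well. After 24 h, medium was replaced, and HDAC substrate plus test compound (final 30 μM) or trichostatin A was added for 2 h. Developer mix was then added for 30 min at 37 °C, and fluorescence was read (ex 368 nm, em 442 nm).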

In general, IC50 refers to the concentration that inhibits the measured activity by half. Higher therefore signals weaker potency in that assay. Broadly, the inhibition is the relative decrease from the control value, in per cent. A lower inhibition goes with a response near the control. Regarding `O=C(/C=C/c1cccc(S(=O)(=O)Nc2ccccc2)c1)NO` [Belinostat], in assay [1] (Mus musculus, MOPC 315, 24 h, MOPC-315 cell line, 24 h incubation), the 50% inhibitory concentration (IC50) stood at 318 ± 49 nM. In addition, the Fold change in assay [1] (potency relative to belinostat (belinostat = 1.000), MOPC-315) is on record as 1.000. The inhibition at 5 µM in assay [2] was found to be 64.5%. Further, the “pan-HDAC inhibitory activity (HDAC activity, fluorescence signal)” value in assay [3] was “the activity was decreased”.
